# Source: PubChem BioAssay (several laboratories)
# Most compounds without a hit are left out; they make up all but 1.8% or so of the library.
# Tb MetRS inh: blocks T. brucei methionyl-tRNA synthetase activity | purified T. brucei MetRS, ATP depletion, Kinase-Glo luminescence | inhibition, % at 11.9 µM | 360,000 tested, 0.4% active | AID 624268;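 active = inhibition above a per-plate cutoff of the control wells' mean inhibition plus 3 SD, cut at about 5.5% in these data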;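 also: 0% = DMSO wells median and 100% = median of wells with control inhibitor compound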
#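 Material – parasite MetRS enzyme · Medium – HEPES-MgCl2-KCl buffer plus DTT, spermine, BSA, pyrophosphatase · Reagent – ATP, methionine and E. coli bulk tRNA substrates · Times – 15 min enzyme-compound preincubation, 2 h reaction, 10 min detection, 25 °C · Measured by – luminescence of leftover ATP · Evaluation – percent inhibition relative to median high and low control wells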
# PHOSPHO1 inh: inhibitors of human PHOSPHO1 phosphatase. Q8TCT1. recombinant PHOSPHO1, absorbance phosphatase assay. inhibition, % at 13.3 µM. 290,000 tested, 1.1% active. AID 1565; in the data active = inhibition above about 60%
# APOBEC3A inh: inhibitors of human APOBEC3A DNA deaminase | 330,000 tested, 0.41% active | recombinant A3A, FAM/TAMRA ssDNA deamination fluorescence | inhibition, % at 20 µM | P31941;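 active = at least 40% inhibition at 20 µM here, with at most 30% in a related deaminase screen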;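 also: plate controls were A3A with DMSO for no effect and wells lacking A3A enzyme for full effect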
# A3G deaminase: blocks human APOBEC3G single-stranded DNA deamination | AID 493012 | Q9HC16 | recombinant A3G, ssDNA deamination FAM/TAMRA fluorescence | 330,000 tested, 0.28% active | inhibition, % at 20 µM;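 active = inhibition of at least 40% at 20 µM, with no more than 30% in the related APOBEC3A deaminase screen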;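 also: plate controls were DMSO wells with A3G for no effect and wells lacking A3G enzyme for full effect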
# p-CIP stab down: lowers stability of the mouse p/CIP coactivator protein. F442A p/CIP-EGFP cells, EGFP fluorescence, 16 h. AID 1984. Q05BA5. 290,000 tested, 0.01% active. decrease of EGFP signal, % at 10 µM;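 active = EGFP signal decrease of at least 30% at 10 µM or well 3 SD below plate mean, unless failing retest; inactive = the rest, including hits failing retest or dose response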
# Target sequence (Q05BA5 1-1403): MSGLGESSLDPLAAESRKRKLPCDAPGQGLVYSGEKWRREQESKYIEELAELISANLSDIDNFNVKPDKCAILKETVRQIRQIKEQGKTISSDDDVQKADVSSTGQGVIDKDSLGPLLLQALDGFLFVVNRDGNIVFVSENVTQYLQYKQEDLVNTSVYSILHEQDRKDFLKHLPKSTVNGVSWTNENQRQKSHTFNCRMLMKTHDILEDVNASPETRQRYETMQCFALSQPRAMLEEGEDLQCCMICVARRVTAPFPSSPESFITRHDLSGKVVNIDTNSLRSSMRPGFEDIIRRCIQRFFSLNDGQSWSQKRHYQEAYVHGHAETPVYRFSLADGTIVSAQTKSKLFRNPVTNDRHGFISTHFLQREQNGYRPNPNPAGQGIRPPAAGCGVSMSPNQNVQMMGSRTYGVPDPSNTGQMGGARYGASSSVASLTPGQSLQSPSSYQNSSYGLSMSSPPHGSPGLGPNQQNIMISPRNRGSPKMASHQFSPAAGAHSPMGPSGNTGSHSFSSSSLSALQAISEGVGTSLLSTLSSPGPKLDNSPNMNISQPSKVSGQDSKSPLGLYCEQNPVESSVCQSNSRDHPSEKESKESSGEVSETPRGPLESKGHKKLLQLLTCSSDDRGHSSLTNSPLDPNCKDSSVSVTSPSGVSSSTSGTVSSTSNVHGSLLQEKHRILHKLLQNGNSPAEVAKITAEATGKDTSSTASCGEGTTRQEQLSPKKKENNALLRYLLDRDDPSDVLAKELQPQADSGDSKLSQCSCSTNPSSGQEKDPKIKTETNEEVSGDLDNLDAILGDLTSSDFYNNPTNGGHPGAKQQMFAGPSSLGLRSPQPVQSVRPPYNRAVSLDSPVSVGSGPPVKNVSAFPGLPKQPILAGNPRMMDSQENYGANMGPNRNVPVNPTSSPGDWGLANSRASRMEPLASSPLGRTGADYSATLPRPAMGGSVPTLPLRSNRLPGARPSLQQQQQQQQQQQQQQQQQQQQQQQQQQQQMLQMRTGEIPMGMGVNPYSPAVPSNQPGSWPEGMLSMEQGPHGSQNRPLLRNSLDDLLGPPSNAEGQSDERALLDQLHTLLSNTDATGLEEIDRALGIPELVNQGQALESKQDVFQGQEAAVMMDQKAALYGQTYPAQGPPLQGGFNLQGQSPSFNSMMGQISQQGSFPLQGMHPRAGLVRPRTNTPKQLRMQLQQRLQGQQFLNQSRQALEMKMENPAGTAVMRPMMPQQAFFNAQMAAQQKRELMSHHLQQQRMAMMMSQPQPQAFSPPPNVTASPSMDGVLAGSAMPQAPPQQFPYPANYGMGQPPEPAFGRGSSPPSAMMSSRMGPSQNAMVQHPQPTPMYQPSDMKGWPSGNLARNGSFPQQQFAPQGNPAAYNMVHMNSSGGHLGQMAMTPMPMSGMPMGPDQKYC
# APOBEC3A confirm: confirmation of human APOBEC3A DNA deaminase inhibitors. inhibition, % at 20 µM. 1,400 tested, 63% active. shares compounds with APOBEC3A inh. recombinant A3A, ssDNA deaminase UDG fluorescence assay. AID 493151;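 active = inhibition reaching a set limit, 80% of the first screen's cutoff, at 20 µM in any replicate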;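 also: plate controls were DMSO wells with A3A for no effect and wells lacking A3A enzyme for full effect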
# UDG A3A counter: counter-screen for APOBEC3A inhibitors: UDG. UDG counterscreen, FAM/TAMRA uracil oligo fluorescence. 1,000 tested, under 10 active. shares compounds with APOBEC3A inh. inhibition, % at 20 µM; call rule not given here
# The depositor's hits bear a star; nt = no result shown.
SMILES,Tb MetRS inh,PHOSPHO1 inh,APOBEC3A inh,A3G deaminase,p-CIP stab down,APOBEC3A confirm,UDG A3A counter
CC(C)[C@H](NS(=O)(=O)/C=C/c1ccccc1)C(=O)OCC(=O)NC(N)=O,0,30,3,0,-11,nt,nt
C[n+]1ccccc1Nc1cc([N+](=O)[O-])ccc1N,0,-19,63*,19,-1,70*,-1
Cc1ccc(C(=O)CSc2nnc(CNc3ccc(C)cc3C)n2Cc2ccco2)cc1,0,-16,-3,-2,-6,nt,nt
CCN1C(=O)[C@@H]2Cc3c([nH]c4ccccc34)C(c3cc(OC)c(OC)c(OC)c3)N2C1=S (stereo not given in full),-1,nt,59*,-10,-12,-8,-6
CC(O)[C@@H](NC(=O)C1CCC(CNC(=O)[C@H](Cc2ccccc2)NC(=O)OC(C)(C)C)CC1)C(=O)O (stereo not given in full),-1,46,-2,-9,-2,nt,nt
CCCCCn1ccc(=N)cc1,-1,93*,62*,28,-23,72*,-3
CCCc1nc2ccccc2c(C(=O)N(CC)CC(=O)NCc2cccs2)c1CC,0,nt,50*,5,nt,2,nt
O=C(Cn1cc(C(F)(F)F)ccc1=O)Nc1ccc2c(c1)OCO2,2,nt,nt,nt,nt,nt,nt
CCC(=O)Nc1cccc(-c2nnc(SCC(=O)NCc3ccco3)n2C)c1,-2,-71,46*,21,4,68*,3
C/C(=N\NC(=O)c1nn(C)c(C)c1Br)c1cccc(NC(=O)c2ccc(F)cc2)c1,0,-2,-1,-6,-3,nt,nt
CCOC(=O)c1ccc2c(c1)N(C)C(=O)c1ccccc1S2,-1,-16,57*,13,14,82*,-3
O=C(COc1ccccc1[N+](=O)[O-])NNC(=O)Nc1cccc2ccccc12,0,26,0,1,4,nt,nt
Cc1ccc2[nH]cc(/C=C/c3cc[n+](C)cc3)c2c1,-1,-29,49*,-14,-483,67*,-8
Cc1ccc(-c2cnn(-c3cccc([N+](=O)[O-])c3)c2N)cc1,-1,19,-2,-2,-1,nt,nt
COc1ccc(N2Cc3cccc(C(=O)N4CCN(C(=O)c5ccco5)CC4)c3C2=O)cc1,1,-4,59*,29,-3,43*,nt
CCCC[n+]1c(C)sc2cc(OC)ccc21,-1,-45,65*,18,6,66*,-2
Cc1cc(C(=O)NCc2ccc(C(=O)O)o2)c(C)o1,0,10,47*,16,-3,48*,5
CNc1ncnc2c1ncn2[C@H]1CN(Cc2ccc(Cl)cc2)C[C@@H](CO)O1,0,nt,nt,nt,nt,nt,nt
O=C(c1ccc(S(=O)(=O)N2CCCCC2)cc1)N1CCN=C1SCc1cccnc1,0,5,50*,-1,-12,7,5
CCN1/C(=C/c2ccc3cccc(C)c3[n+]2CC)Sc2ccccc21,0,-18,70*,24,-589,85*,5
CCN=C(NCC)SC1CC(=O)N(c2cccc(OCC)c2)C1=O (stereo not given),-1,-11,-1,1,-4,nt,nt
Cc1ccc(S(=O)(=O)N2CCOCC2)cc1NC(=O)COC(=O)c1ccc(Br)o1,0,nt,nt,nt,nt,nt,nt
CN(CC(=O)Nc1cccc(F)c1)C(=O)c1ccc2c(c1)OCCO2,0,nt,40*,4,nt,2,nt
O=[N+]([O-])c1c(Nc2ccc(O)cc2)cc(Cl)c2nonc12,1,18,-1,6,-31,nt,nt
Cc1ccc(C)c(NC(=O)c2ncn[nH]2)c1,0,10,45*,12,1,41*,-1
CCOc1ccc(S(=O)(=O)N2CCCC(C(=O)NC3CC3)C2)cc1Cl (stereo not given),0,nt,0,6,nt,nt,nt
Cc1ccc(CN2C(=O)N/C(=C\c3cccn3-c3cccc(C(=O)O)c3)C2=O)cc1,-1,-32,79*,27,-3,80*,-3
N/C(=N/S(=O)(=O)c1ccccc1)c1cccc([N+](=O)[O-])c1,-1,-22,45*,-7,-6,0,0
CN(C)c1ccc(CNc2ncnc3sccc23)cc1,-1,35,-2,5,-25,nt,nt
Cc1cc(C)cc(OCC(=O)N2N=C(C(F)(F)F)CC2(O)C(C)(C)C)c1 (stereo not given),-1,6,56*,19,-2,48*,-1
